From ChEMBL document CHEMBL4038327, “Inhibitory Kappa B Kinase α (IKKα) Inhibitors That Recapitulate Their Selectivity in Cells against Isoform-Related Biomarkers” (J Med Chem, 2017)

What was measured:
[1] = target: Casein kinase I isoform delta (Homo sapiens) (UniProt P48730); assay: Inhibition of recombinant human N-terminal GST-tagged CK1delta (1 to 294 residues) expressed in Escherichia coli at 10 uM relative to control
Procedure, shortened: (§1)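 Outsourced commercial kinase panel run at a single concentration, with duplicate assay points.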

[2] = target: Calcium/calmodulin-dependent protein kinase type 1 (Homo sapiens) (UniProt Q14012); assay: Inhibition of N-terminal GST tagged recombinant human CaMK1 (2 end residues) expressed in Escherichia coli cells at 10 uM relative to control; procedure, shortened: as §1
[3] = target: T1, Aurora kinase A (Homo sapiens) (UniProt O14965); assay: Inhibition of N-terminal His6 tagged recombinant human full length Aurora A expressed in Sf21 cells at 10 uM relative to control; procedure, shortened: as §1
T1 sequence (whole entry): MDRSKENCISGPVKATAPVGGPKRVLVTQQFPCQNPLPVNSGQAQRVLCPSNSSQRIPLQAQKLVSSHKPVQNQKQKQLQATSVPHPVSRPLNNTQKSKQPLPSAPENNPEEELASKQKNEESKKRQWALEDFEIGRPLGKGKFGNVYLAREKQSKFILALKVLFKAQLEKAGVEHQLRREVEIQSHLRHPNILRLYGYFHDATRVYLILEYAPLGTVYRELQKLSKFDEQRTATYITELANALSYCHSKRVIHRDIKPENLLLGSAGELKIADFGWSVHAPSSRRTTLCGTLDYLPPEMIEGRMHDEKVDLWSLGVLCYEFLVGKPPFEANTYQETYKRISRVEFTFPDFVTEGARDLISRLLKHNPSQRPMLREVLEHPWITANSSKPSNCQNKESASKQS

[4] = target: Serine/threonine-protein kinase Chk2 (Homo sapiens) (UniProt O96017); assay: Inhibition of N-terminal GST and C-terminal His6 tagged recombinant human CHK2 expressed in Escherichia coli cells at 10 uM relative to control; procedure, shortened: as §1
[5] = target: Glycogen synthase kinase-3 beta (Homo sapiens) (UniProt P49841); assay: Inhibition of human N-terminal GST-tagged GSK3beta at 10 uM relative to control; procedure, shortened: as §1
[6] = target: T2, Inhibitor of nuclear factor kappa-B kinase subunit beta (Homo sapiens, UniProt O14920); assay: Inhibition of IKKbeta in human U2OS cells assessed as TNFalpha induced IkBalpha degradation at 100 uM preincubated for 1 hr followed by TNFalpha stimulation for 30 mins by Western blot analysis; assay type: cell-based; conditions: 0.5 h
T2 sequence (O14920 whole entry): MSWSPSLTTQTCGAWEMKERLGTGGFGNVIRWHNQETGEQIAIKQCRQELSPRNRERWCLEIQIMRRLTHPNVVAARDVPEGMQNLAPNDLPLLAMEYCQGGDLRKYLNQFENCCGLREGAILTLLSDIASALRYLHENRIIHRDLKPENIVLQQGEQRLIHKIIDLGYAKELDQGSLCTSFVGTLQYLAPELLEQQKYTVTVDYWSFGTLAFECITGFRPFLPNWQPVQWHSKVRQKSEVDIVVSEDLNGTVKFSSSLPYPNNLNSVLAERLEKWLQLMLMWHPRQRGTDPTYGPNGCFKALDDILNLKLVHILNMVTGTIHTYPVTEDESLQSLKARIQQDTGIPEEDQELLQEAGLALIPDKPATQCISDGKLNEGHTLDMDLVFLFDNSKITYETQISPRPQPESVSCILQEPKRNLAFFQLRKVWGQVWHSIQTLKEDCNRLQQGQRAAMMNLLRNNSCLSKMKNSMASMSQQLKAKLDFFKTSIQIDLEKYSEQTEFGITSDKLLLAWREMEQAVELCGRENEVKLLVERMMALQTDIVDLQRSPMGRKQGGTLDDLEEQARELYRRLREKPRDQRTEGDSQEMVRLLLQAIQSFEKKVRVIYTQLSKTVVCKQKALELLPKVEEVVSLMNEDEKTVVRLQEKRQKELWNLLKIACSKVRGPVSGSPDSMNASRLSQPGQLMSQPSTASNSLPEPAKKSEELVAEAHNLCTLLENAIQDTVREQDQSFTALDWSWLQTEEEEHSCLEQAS
Procedure, shortened: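 U2OS cells were grown in McCoy's 5A medium at 37 °C under 5% CO2 and made quiescent by 24 h serum deprivation. They were then pretreated with compound before agonist stimulation in serum-free medium. Phospho-p100, IκBα levels and phospho-p65 (Ser536) were assessed by Western blot.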

[7] = target: T3, Inhibitor of nuclear factor kappa-B kinase subunit alpha (Mus musculus) (UniProt Q60680); assay: Inhibition of IKKalpha in IKKbeta knockout mouse embryonic fibroblast cells harboring Adv.NF-kB.luc assessed as IL-1beta induced NF-kB transcriptional activation at 100 uM pretreated for 1 hr followed by IL-1beta stimulation for 6 hrs by luciferase reporter gene assay relative to control; parameters: scale not given: the % may be the effect or the level left
T3 sequence (whole entry): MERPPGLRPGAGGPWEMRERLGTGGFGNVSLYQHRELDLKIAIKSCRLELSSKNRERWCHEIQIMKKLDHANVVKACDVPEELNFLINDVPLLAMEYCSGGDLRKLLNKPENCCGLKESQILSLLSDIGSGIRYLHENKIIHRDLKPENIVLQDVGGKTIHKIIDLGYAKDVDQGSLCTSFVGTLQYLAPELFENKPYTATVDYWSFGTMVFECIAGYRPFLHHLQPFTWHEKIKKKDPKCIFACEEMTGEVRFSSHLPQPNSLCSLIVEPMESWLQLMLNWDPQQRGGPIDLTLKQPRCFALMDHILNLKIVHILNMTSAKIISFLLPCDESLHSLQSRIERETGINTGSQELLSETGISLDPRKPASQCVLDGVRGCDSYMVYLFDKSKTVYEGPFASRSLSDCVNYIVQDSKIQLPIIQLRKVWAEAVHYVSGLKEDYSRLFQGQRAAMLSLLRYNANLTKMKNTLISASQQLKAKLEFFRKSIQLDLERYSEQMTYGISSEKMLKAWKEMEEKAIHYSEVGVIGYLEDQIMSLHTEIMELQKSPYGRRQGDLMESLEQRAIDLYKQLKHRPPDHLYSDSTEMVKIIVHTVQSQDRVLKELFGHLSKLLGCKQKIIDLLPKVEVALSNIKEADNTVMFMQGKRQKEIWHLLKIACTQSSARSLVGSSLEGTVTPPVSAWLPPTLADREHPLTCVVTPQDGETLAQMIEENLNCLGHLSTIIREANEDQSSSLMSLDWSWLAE
Procedure, shortened: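 IKKβ knockout MEFs infected with Adv.NF-kB.luc (up to 300 pfu/cell, 24 h, 10% DMEM), replated and serum-starved 24 h. Pretreated 1 h with compound, then IL-1β (10 ng/mL) for 6 h. Lysis buffer contained 0.2 mM luciferin, and luminescence was read as RLU. Results are expressed as % of IL-1β + DMSO stimulation.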

Chain of Calcium/calmodulin-dependent protein kinase type 1 (Homo sapiens) (Q14012 whole entry, looked up): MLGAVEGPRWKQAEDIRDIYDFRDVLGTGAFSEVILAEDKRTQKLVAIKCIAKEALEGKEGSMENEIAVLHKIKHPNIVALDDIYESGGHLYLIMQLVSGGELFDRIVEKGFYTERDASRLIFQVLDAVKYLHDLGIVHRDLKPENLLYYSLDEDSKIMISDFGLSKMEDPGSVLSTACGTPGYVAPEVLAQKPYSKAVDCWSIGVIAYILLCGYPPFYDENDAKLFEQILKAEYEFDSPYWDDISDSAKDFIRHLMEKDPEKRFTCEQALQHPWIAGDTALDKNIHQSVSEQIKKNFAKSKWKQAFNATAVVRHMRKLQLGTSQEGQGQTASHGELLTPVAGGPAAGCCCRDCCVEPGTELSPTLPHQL
Chain of Glycogen synthase kinase-3 beta (Homo sapiens) (P49841 whole entry, looked up): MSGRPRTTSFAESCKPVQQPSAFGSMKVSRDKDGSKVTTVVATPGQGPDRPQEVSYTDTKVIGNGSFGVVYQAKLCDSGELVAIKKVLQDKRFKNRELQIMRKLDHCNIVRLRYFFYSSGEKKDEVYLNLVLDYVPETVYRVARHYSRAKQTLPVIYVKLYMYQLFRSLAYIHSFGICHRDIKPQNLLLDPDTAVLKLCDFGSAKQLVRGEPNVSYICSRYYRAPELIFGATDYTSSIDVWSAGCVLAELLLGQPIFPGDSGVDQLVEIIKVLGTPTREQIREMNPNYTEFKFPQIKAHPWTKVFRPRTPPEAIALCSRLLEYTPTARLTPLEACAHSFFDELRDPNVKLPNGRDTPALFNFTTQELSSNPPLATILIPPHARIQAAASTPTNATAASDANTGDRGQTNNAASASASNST
Chain of Casein kinase I isoform delta (Homo sapiens) (P48730 whole entry, looked up, the tested form may be a part, canonical isoform): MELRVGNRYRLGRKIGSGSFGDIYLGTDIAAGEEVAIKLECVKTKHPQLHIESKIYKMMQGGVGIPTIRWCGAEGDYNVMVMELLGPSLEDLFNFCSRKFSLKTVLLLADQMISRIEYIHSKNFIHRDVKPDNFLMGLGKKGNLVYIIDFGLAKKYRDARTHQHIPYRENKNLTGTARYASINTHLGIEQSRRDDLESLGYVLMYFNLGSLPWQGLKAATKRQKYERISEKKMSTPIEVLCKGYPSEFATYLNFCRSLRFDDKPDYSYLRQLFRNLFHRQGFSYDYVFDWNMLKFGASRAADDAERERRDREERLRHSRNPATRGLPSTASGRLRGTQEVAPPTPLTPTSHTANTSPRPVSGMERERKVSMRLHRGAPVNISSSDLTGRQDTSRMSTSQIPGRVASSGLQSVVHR
Chain of Serine/threonine-protein kinase Chk2 (Homo sapiens) (O96017 whole entry): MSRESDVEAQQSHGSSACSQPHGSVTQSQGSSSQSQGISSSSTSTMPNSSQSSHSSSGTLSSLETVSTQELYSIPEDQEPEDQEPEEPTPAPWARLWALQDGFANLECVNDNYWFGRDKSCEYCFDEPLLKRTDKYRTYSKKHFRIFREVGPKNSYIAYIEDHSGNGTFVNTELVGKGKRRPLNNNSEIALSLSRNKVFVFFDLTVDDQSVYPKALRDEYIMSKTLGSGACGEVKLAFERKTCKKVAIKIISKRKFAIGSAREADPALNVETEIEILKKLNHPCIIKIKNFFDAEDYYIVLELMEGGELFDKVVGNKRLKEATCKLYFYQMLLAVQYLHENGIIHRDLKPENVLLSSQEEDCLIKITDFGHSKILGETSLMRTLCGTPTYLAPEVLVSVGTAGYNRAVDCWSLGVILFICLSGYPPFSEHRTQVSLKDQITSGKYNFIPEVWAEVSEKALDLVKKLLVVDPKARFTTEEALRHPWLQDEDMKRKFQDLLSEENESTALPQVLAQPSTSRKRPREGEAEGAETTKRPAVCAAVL

inhibition [1]: > 80%
inhibition [2]: > 80%
inhibition [3]: > 80%
inhibition [4]: > 80%
inhibition [5]: > 80%
inhibition (INH) [6]: Active
Activity [7]: -40.9%
Compound: N#Cc1c[nH]c2nc(N)nc(-c3ccc(S(N)(=O)=O)cc3)c12
